Experimental data as given in ChEMBL document CHEMBL2163259, “ADME-guided design and synthesis of aryloxanyl pyrazolone derivatives to block mutant superoxide dismutase 1 (SOD1) cytotoxicity and protein aggregation: potential application for the treatment of amyotrophic lateral sclerosis” (J Med Chem, 2012).
Calls of active or inactive are those of the source. The rule behind the calls is not given here.

How the values were obtained:
[1] = target: Adenosine receptor A1 (Homo sapiens) (UniProt P30542); test: Inhibition of human adenosine A1 receptor at 10 uM by radioligand displacement assay
How it was run: (§1)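 LeadProfilingScreen panel of 68 in vitro enzyme and receptor assays. Compound tested at 10 μM in duplicate.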

[2] = target: Muscarinic acetylcholine receptor M2 (Homo sapiens) (UniProt P08172); test: Inhibition of human muscarinic M2 receptor at 10 uM by radioligand displacement assay
How it was run: (§2)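 Single concentration of 10 μM, tested in duplicate as part of a contracted panel of 68 in vitro enzyme and receptor assays. The panel covers common adverse CNS, cardiovascular, pulmonary and genotoxic targets.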

[3] = test system: Superoxide dismutase [Cu-Zn] (Homo sapiens), P00441 [G94A]; test: Inhibition of SOD1 G93A mutant aggregation-induced cytotoxicity in human HeLa cells by cytotoxicity protection assay; type: cell-based
Sequence of Superoxide dismutase [Cu-Zn] (Homo sapiens), P00441 [G94A] (P00441 whole entry G94A, the tested form may be a part): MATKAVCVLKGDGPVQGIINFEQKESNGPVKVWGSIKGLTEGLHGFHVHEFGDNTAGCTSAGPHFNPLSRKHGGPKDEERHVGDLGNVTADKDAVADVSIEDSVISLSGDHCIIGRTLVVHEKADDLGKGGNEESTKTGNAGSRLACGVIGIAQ

Cytochrome P450 2D6 = Cytochrome P450 2D6 (Homo sapiens, UniProt P10635); test: Inhibition of CYP2D6; type: ADME
Sequence of Cytochrome P450 2D6 (P10635 whole entry): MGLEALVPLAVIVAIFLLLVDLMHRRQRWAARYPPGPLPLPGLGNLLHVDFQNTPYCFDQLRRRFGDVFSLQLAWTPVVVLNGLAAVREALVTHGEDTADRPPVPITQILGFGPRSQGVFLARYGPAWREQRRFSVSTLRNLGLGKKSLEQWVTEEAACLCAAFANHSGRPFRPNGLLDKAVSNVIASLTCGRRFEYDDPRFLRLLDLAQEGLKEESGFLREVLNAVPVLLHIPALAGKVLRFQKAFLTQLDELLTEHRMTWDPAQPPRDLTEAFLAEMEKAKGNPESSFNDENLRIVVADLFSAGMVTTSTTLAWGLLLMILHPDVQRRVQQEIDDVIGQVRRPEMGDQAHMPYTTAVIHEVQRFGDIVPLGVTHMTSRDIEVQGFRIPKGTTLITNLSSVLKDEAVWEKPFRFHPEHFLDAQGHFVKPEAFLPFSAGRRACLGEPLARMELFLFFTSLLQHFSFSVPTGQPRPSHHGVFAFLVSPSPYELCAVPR
How it was run: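 Reversible inhibition of CYP isozymes in human liver microsomes, each isozyme with a single probe substrate. CYP3A4 tested with both testosterone and midazolam. IC50 determined.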

[4] = target: Estrogen receptor (Homo sapiens) (UniProt P03372); test: Inhibition of human estrogen receptor-alpha at 10 uM by radioligand displacement assay; how it was run: as §2
Sequence of Estrogen receptor (Homo sapiens) (P03372 whole entry): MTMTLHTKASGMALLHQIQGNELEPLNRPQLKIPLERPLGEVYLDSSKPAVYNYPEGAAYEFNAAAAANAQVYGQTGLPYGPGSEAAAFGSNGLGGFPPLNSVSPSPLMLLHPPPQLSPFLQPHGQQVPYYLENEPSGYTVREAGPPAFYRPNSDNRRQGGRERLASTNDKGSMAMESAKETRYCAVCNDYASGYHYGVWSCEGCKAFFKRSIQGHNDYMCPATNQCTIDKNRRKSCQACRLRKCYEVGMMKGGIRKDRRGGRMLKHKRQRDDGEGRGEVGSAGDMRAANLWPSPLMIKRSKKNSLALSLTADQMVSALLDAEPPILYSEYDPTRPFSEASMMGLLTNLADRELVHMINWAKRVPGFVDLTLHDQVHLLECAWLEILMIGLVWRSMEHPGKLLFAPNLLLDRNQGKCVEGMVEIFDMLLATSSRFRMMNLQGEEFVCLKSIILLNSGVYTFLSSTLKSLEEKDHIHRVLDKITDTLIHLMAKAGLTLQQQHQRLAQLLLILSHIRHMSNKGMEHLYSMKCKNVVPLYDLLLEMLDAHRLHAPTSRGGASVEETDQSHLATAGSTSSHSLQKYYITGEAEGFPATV

[5] = Half life in mouse microsomes at 5 uM incubated for 1 hr at 37 degC in presence of NADPH; type: ADME, Microsome; settings: 1 h, 5 µM
Caco-2 = test: Apparent permeability from basolateral to apical side in human Caco2 cells; type: ADME, cell-based
[6] = target: Muscarinic acetylcholine receptor M3 (Homo sapiens) (UniProt P20309); test: Inhibition of human muscarinic M3 receptor at 10 uM by radioligand displacement assay; how it was run: as §2
Homo sapiens = organism: Homo sapiens; test: Inhibition of human nicotinic acetylcholine receptor bungarotoxin binding site at 10 uM by radioligand displacement assay
How it was run: (§3)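 Single concentration of 10 μM, tested in duplicate in a contract panel of 68 in vitro enzyme and receptor binding assays covering common adverse CNS, cardiovascular, pulmonary and genotoxic targets.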

Mus musculus [7] = organism: Mus musculus; test: Inhibition of mouse phorbol ester site of PKC at 10 uM by radioligand displacement assay; how it was run: as §2
[8] = target: Alpha-2A adrenergic receptor (Homo sapiens) (UniProt P08913); test: Inhibition of human adrenergic alpha2A receptor at 10 uM by radioligand displacement assay; how it was run: as §1
Sequence of Alpha-2A adrenergic receptor (Homo sapiens) (P08913 whole entry): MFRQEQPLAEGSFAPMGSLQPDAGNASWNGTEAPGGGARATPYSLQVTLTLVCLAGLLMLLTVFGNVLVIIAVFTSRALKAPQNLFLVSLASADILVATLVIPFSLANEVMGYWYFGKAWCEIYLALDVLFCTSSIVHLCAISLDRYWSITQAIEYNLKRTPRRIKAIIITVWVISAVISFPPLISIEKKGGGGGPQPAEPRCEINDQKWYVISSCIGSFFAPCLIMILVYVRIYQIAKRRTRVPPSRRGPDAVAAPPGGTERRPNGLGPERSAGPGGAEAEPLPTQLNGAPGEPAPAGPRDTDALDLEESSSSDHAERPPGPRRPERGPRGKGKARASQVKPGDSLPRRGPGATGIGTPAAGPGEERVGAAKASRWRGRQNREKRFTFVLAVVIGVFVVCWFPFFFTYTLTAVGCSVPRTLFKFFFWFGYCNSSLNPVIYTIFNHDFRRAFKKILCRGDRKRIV

[9] = target: Alpha-1D adrenergic receptor (Homo sapiens) (UniProt P25100); test: Inhibition of human adrenergic alpha1D receptor at 10 uM by radioligand displacement assay; how it was run: as §1
Sequence of Alpha-1D adrenergic receptor (Homo sapiens) (P25100 whole entry): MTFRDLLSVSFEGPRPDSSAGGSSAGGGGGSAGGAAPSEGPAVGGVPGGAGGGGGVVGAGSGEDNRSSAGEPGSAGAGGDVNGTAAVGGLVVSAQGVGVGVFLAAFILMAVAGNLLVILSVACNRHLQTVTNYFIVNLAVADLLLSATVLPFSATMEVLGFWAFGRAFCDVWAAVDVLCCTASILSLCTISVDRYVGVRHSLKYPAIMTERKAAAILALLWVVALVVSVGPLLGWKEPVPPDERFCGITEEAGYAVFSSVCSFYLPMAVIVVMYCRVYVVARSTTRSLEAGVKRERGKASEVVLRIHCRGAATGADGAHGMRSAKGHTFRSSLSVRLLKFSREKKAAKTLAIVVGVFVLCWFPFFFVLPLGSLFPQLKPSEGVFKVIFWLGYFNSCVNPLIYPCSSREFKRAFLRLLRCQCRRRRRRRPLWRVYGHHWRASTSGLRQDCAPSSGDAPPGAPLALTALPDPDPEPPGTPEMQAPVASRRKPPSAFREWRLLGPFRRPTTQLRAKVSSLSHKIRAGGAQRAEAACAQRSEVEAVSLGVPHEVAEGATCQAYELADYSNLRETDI

[10] = target: Prostaglandin E2 receptor EP4 subtype (Homo sapiens) (UniProt P35408); test: Inhibition of human prostanoid receptor EP4 at 10 uM by radioligand displacement assay; how it was run: as §2
[11] = Half life in Sprague-Dawley rat at 1 mg/kg, po; type: ADME, organism-based; parameters: dose 1 mg/kg, route oral; settings: in vivo
How it was run: (§4)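 Sprague-Dawley rats given a single 1 mg/kg bolus, intravenous or oral. Plasma PK parameters (AUC, dose-normalised AUC, half-life, clearance, Vss, Cmax, Tmax, oral bioavailability) derived from plasma levels.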

Rattus norvegicus [12] = organism: Rattus norvegicus; test: Inhibition of rat GABA transporter at 10 uM by radioligand displacement assay; how it was run: as §2
[13] = target: Sodium-dependent noradrenaline transporter (Homo sapiens) (UniProt P23975); test: Inhibition of human norepinephrine transporter at 10 uM by radioligand displacement assay; how it was run: as §2
Rattus norvegicus [14] = test: Dose normalised AUC in Sprague-Dawley rat at 1 mg/kg, iv; type: ADME, organism-based; parameters: dose 1 mg/kg, route intravenous; settings: in vivo; how it was run: as §4
[15] = target: Alpha-1B adrenergic receptor (Rattus norvegicus) (UniProt P15823); test: Inhibition of rat adrenergic alpha1B receptor at 10 uM by radioligand displacement assay; how it was run: as §2
Sequence of Alpha-1B adrenergic receptor (Rattus norvegicus) (P15823 whole entry): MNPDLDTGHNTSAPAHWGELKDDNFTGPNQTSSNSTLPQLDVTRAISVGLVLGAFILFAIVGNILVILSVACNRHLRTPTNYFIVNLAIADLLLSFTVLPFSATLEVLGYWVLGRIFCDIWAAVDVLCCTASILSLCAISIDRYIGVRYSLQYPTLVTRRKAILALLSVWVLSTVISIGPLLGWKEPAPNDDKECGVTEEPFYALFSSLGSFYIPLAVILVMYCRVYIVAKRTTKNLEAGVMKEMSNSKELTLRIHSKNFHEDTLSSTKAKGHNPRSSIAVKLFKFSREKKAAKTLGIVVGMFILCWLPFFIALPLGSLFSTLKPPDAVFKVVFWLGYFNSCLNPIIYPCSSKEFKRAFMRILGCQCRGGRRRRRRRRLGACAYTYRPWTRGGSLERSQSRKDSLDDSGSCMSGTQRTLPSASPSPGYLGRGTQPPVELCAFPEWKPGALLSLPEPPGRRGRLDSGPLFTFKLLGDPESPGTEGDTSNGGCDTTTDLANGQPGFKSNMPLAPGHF

[16] = test system: Superoxide dismutase [Cu-Zn] (Homo sapiens), P00441 [G94A]; test: Inhibition of SOD1 G93A mutant aggregation-induced cytotoxicity in rat PC12 cells assessed as cell viability incubated for 24 hrs and measured 72 hrs post compound dose by cytotoxicity protection assay; type: cell-based; settings: PC-12
How it was run: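 PC12 cells expressing G93A SOD1-YFP fusion seeded 15000 cells/well, grown 24 h before dosing. 12-point dose response, top 32 μM, twofold dilutions. After 24 h, MG132 added (100 nM final). Viability measured 48 h later with Calcein-AM (1 μM final, 20 min, room temperature) fluorescence. EC50 derived from dose-response.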

[17] = target: Delta-type opioid receptor (Homo sapiens) (UniProt P41143); test: Inhibition of human delta-type opioid receptor at 10 uM by radioligand displacement assay; how it was run: as §1
Sequence of Delta-type opioid receptor (Homo sapiens) (P41143 whole entry): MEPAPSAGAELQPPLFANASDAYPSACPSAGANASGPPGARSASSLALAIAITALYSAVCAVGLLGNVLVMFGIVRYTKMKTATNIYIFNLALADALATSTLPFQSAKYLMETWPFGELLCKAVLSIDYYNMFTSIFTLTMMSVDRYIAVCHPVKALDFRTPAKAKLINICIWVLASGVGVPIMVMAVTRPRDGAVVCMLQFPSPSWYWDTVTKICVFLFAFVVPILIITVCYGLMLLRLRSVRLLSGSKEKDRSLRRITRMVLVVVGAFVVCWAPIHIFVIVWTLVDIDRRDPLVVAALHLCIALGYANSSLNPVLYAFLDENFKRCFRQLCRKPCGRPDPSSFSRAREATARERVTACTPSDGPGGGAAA

Rattus norvegicus [18] = organism: Rattus norvegicus; test: Inhibition of rat purinergic P2Y receptor at 10 uM by radioligand displacement assay; how it was run: as §2
Rattus norvegicus [19] = organism: Rattus norvegicus; test: Inhibition of rat N-type calcium channel at 10 uM by radioligand displacement assay; how it was run: as §2
[20] = Plasma concentration in B6SJL mouse at 300 mg/kg after 12 hrs by mass spectrometry; type: ADME, organism-based; parameters: dose 300 mg/kg
How it was run: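 B6SJL mice were given a single 300 mg/kg intraperitoneal bolus. Blood and brain were collected at 0, 1, 3, 6, 12 and 24 h, flash-frozen in liquid nitrogen and stored at -80 °C. Samples were analyzed by mass spectrometry with ESI ionization in MRM mode.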

Rattus norvegicus [21] = test: Oral bioavailability in Sprague-Dawley rat at 1 mg/kg; type: ADME, organism-based; settings: in vivo
How it was run: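 Sprague-Dawley rats received a single bolus of 1 mg/kg, given both intravenously and orally. Plasma PK parameters, including oral bioavailability (F%), were derived from the two routes.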

Mus musculus [22] = test: Neuroprotective activity in SOD1 G93A mutant B6SJL mouse ALS model assessed as life extension administered qd starting at 6 weeks of age throughout life
[23] = target: Beta-2 adrenergic receptor (Homo sapiens) (UniProt P07550); test: Inhibition of human beta2 adrenergic receptor at 10 uM by radioligand displacement assay; how it was run: as §1
Rattus norvegicus [24] = organism: Rattus norvegicus; test: Inhibition of rat thyroid hormone receptor at 10 uM by radioligand displacement assay; how it was run: as §2
[25] = target: B1 bradykinin receptor (Homo sapiens) (UniProt P46663); test: Inhibition of human bradykinin B1 receptor at 10 uM by radioligand displacement assay; how it was run: as §1
Sequence of B1 bradykinin receptor (Homo sapiens) (P46663 whole entry): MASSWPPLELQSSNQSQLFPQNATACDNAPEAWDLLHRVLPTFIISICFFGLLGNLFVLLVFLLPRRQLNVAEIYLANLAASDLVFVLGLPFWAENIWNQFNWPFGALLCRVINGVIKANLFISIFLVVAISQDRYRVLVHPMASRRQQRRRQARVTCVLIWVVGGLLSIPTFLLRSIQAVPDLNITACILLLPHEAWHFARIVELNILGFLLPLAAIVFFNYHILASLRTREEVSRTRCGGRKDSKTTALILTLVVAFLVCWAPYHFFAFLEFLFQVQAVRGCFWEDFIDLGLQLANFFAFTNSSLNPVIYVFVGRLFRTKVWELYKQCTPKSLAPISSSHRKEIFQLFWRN

Rattus norvegicus [26] = organism: Rattus norvegicus; test: Inhibition of rat sodium channel site 2 at 10 uM by radioligand displacement assay; how it was run: as §2
[27] = test system: Superoxide dismutase [Cu-Zn] (Homo sapiens), P00441 [G94A]; test: Inhibition of SOD1 G93A mutant aggregation-induced cytotoxicity in human HEK293 cells by cytotoxicity protection assay; type: cell-based
[28] = target: Platelet-activating factor receptor (Homo sapiens) (UniProt P25105); test: Inhibition of platelet activating factor receptor at 10 uM by radioligand displacement assay; how it was run: as §2
[29] = target: Glucocorticoid receptor (Homo sapiens) (UniProt P04150); test: Inhibition of human glucocorticoid receptor at 10 uM by radioligand displacement assay; how it was run: as §2
[30] = target: Adenosine receptor A2a (Homo sapiens) (UniProt P29274); test: Inhibition of human adenosine A2 receptor at 10 uM by radioligand displacement assay; how it was run: as §1
Sequence of Adenosine receptor A2a (Homo sapiens) (P29274 whole entry): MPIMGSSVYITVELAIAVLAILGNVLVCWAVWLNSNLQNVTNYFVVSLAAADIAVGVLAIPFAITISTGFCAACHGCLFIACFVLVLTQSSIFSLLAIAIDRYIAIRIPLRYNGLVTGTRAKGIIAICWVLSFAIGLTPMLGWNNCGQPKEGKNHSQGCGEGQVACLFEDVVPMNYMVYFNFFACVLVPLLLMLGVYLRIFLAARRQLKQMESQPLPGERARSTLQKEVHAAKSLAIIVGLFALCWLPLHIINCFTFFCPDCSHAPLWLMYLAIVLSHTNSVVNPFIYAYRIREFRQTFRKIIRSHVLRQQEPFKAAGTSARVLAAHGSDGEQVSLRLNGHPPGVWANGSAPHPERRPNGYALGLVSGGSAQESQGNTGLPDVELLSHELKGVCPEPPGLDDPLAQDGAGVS

[31] = target: Histamine H1 receptor (Homo sapiens) (UniProt P35367); test: Inhibition of human histamine H1 receptor at 10 uM by radioligand displacement assay; how it was run: as §2
[32] = target: Neuropeptide Y receptor type 2 (Homo sapiens) (UniProt P49146); test: Inhibition of human Neuropeptide Y Y2 receptor at 10 uM by radioligand displacement assay; how it was run: as §3
Sequence of Neuropeptide Y receptor type 2 (Homo sapiens) (P49146 whole entry): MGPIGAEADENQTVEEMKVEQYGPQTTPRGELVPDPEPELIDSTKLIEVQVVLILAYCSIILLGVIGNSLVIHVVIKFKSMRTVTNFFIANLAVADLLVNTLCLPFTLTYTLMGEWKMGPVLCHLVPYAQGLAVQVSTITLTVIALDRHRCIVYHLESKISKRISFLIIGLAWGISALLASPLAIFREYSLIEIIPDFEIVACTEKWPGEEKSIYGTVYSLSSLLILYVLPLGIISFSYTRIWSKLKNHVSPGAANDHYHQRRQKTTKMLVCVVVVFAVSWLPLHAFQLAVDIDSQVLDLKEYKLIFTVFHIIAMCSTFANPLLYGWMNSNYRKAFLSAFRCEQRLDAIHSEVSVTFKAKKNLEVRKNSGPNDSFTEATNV

Rattus norvegicus [33] = organism: Rattus norvegicus; test: Inhibition of rat GABAA receptor muscimol site at 10 uM by radioligand displacement assay; how it was run: as §2
[34] = target: Alpha-1A adrenergic receptor (Rattus norvegicus) (UniProt P43140); test: Inhibition of rat adrenergic alpha1A receptor at 10 uM by radioligand displacement assay; how it was run: as §2
Sequence of Alpha-1A adrenergic receptor (Rattus norvegicus) (P43140 whole entry): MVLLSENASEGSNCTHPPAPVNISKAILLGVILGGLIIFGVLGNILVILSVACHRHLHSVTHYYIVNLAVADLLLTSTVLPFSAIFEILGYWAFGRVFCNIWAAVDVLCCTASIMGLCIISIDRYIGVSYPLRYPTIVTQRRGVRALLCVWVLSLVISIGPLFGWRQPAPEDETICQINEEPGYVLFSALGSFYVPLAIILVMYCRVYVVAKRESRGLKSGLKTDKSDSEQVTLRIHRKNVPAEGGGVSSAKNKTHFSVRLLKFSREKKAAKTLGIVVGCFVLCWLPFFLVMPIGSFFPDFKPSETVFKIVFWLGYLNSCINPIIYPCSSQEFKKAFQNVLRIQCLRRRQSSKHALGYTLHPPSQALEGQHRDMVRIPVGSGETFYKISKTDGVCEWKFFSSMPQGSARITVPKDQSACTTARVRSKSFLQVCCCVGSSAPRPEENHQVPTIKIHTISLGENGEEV

O=c1cc(COc2cc(Cl)cc(Cl)c2)[nH][nH]1
inhibition [1]: 15% | inhibition [2]: -2% | inhibition [3]: Active | IC50 (Cytochrome P450 2D6): > 50 µM | inhibition [4]: 10% | t1/2 [5]: 0.6 h | Papp (Caco-2): 14.1 ×10⁻⁶ cm/s | inhibition [6]: -4% | inhibition (Homo sapiens): 6% | inhibition (Mus musculus [7]): 1% | inhibition [8]: 8% | inhibition [9]: 3% | inhibition [10]: -8% | half-life [11]: 3.6 h | inhibition (Rattus norvegicus [12]): -4% | inhibition [13]: -10% | AUC/dose (Rattus norvegicus [14]): 184 ng·h/mL/mg/kg | inhibition [15]: 0% | Activity [16]: 100% | inhibition [17]: 25% | inhibition (Rattus norvegicus [18]): 5% | inhibition (Rattus norvegicus [19]): 3% | concentration at 12 h [20]: 248 µM | F (Rattus norvegicus [21]): 27% | Activity (Mus musculus [22]): Dose-dependent effect | inhibition [23]: -2% | inhibition (Rattus norvegicus [24]): 10% | inhibition [25]: 5% | inhibition (Rattus norvegicus [26]): 4% | inhibition [27]: Active | inhibition [28]: -1% | inhibition [29]: 4% | inhibition [30]: -2% | inhibition [31]: 1% | inhibition [32]: 6% | inhibition (Rattus norvegicus [33]): 1% | inhibition [34]: -2%
